According to PubChem BioAssay:
The list shows a part of the results. Activity calls are given as the source filed them.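 The calls were made as follows, unless noted: active = mean percent inhibition of the KCNQ2 thallium signal more than 5 SD above the buffer-only control wells; inactive = the rest.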

Target: Potassium voltage-gated channel subfamily KQT member 1 (Homo sapiens) (UniProt P51787)
Sequence (P51787 whole entry, looked up): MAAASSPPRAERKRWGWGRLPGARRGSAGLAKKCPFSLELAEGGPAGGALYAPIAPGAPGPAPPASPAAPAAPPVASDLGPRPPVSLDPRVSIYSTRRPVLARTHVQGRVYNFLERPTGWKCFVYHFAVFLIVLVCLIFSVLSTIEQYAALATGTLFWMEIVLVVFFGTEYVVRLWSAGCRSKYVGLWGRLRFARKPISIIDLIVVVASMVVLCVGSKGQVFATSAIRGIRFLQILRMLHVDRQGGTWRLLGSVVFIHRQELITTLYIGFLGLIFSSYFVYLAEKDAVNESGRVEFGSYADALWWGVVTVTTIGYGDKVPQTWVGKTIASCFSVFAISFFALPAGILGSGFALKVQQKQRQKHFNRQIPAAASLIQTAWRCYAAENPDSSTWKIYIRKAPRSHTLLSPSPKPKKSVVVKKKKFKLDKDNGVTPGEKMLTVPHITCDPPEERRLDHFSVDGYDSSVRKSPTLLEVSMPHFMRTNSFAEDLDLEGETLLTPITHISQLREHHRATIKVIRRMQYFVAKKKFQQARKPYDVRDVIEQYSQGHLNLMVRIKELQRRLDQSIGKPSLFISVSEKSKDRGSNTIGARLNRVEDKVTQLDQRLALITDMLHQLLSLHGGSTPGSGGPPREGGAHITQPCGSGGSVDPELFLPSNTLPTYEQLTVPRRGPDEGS
Assay: blockers of human KCNQ1 channel – cell-based, Tl flux, duplicate, confirmation (AID 588353;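 active = primary screen active, with duplicate mean exceeding buffer control mean plus 3 SD of buffer wells, cut at about 28% in these data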;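 also: 0% = buffer control ratio and 100% = XE991 inhibitor control ratio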)
Conditions: KCNQ1 cell line, FluxOR thallium flux fluorescence, at 10 µM, stronger effect = higher value
Summary of the method: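 System: stable KCNQ1-expressing CHO cell line; Reagent: Tl2SO4 plus K2SO4 stimulus, each 12.5 mM in 5x stock; Schedule: dye loading 90 min, compound 20 min, both room temperature; Measured by: thallium-sensitive FluxOR dye fluorescence; Read-out basis: percent inhibition of fluorescence change ratio, scaled buffer to XE991; Control set: buffer and XE991; Replication: duplicate.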
In the case of CCn1c(C)c(C)c2cc(C(=O)N3CCN(c4cccc(C)c4C)CC3)ccc21, the inhibition is reported as 106% (active).
In the case of O=C(CNCCC1=CCCCC1)Nc1ccccc1N1CCCCCC1, the inhibition is reported as 144% (active).
With S=C(NCCCc1ccccc1)Nc1ccc(Br)cc1 the inhibition was 150% (active).
In the case of Clc1cccc(-c2nc(NCC3CCCO3)c3ccccc3n2)c1 (centres undefined), the inhibition is reported as 116% (active).
For Cc1cccc(N2CCN(C(=O)c3cnn4c(C(F)F)cc(-c5ccccc5)nc34)CC2)c1C, the inhibition was 146% (active).

Tested on: not listed separately
Assay: nonspecific activity in CHO-K1 cells without KCNQ1 – parental CHO cells, Tl flux, counter-screen for KCNQ1 inhibitor project (AID 588366;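 active = mean of duplicate thallium-flux fluorescence ratios in parental host cells more than 5 SD below the buffer control mean, cut at about 0.38 in these data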;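 also: ratio is peak minus minimum fluorescence divided by baseline fluorescence; actives read low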)
Conditions: parental CHO-K1, FluxOR thallium flux fluorescence ratio; at 10 µM; stronger effect = lower value; zero means no signal rise above baseline
Summary of the method: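 Assay system: CHO-K1 parental line without KCNQ1 | Reagent: K+/Tl+ depolarizing stimulus | Incubation: 90 min dye load, 20 min compound, room temperature | Technique: Kinetic FluxOR thallium-flux fluorescence, 10 s baseline plus 110 s | Evaluation: Peak-to-trough fluorescence change relative to baseline, duplicate mean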
With CCn1c(C)c(C)c2cc(C(=O)N3CCN(c4cccc(C)c4C)CC3)ccc21 the fluorescence ratio (Tl flux) was 0.475 (inactive).
With O=C(CNCCC1=CCCCC1)Nc1ccccc1N1CCCCCC1 the fluorescence ratio (Tl flux) was 0.402 (inactive).
With S=C(NCCCc1ccccc1)Nc1ccc(Br)cc1 the fluorescence ratio (Tl flux) was 0.591 (inactive).
In the case of Clc1cccc(-c2nc(NCC3CCCO3)c3ccccc3n2)c1 (centres undefined), the fluorescence ratio (Tl flux) is reported as 0.394 (inactive).
With Cc1cccc(N2CCN(C(=O)c3cnn4c(C(F)F)cc(-c5ccccc5)nc34)CC2)c1C the fluorescence ratio (Tl flux) was 0.416 (inactive).

Target: Potassium voltage-gated channel subfamily KQT member 1 (Homo sapiens) (UniProt P51787)
Assay: block of human KCNQ1 potassium current – cell-based, automated electrophysiology, orthogonal assay, confirmation (AID 624120;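 active = KCNQ1 current drop exceeding 3 SD of negative control wells, seen in both duplicate runs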)
Conditions: KCNQ1-CHO cells, automated patch clamp current; at 10 µM
Summary of the method: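 benchmarks = negative controls | test system = CHO cells expressing human KCNQ1 potassium channel | medium = external buffer at pH 7.4 | probe or stimulus = voltage stimulus of 2,000 ms steps to +40 mV, -80 mV holding | repeats = duplicates | signal = amphotericin-perforated automated patch clamp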
For CCn1c(C)c(C)c2cc(C(=O)N3CCN(c4cccc(C)c4C)CC3)ccc21, the outcome was “inactive”.
For O=C(CNCCC1=CCCCC1)Nc1ccccc1N1CCCCCC1, the outcome was “inactive”.
With S=C(NCCCc1ccccc1)Nc1ccc(Br)cc1 the outcome was “inactive”.
With Clc1cccc(-c2nc(NCC3CCCO3)c3ccccc3n2)c1 (centres undefined) the outcome was “inactive”.
With Cc1cccc(N2CCN(C(=O)c3cnn4c(C(F)F)cc(-c5ccccc5)nc34)CC2)c1C the outcome was “inactive”.

Target: Potassium voltage-gated channel subfamily KQT member 2 (Rattus norvegicus) (UniProt O88943)
Sequence (O88943 whole entry, looked up): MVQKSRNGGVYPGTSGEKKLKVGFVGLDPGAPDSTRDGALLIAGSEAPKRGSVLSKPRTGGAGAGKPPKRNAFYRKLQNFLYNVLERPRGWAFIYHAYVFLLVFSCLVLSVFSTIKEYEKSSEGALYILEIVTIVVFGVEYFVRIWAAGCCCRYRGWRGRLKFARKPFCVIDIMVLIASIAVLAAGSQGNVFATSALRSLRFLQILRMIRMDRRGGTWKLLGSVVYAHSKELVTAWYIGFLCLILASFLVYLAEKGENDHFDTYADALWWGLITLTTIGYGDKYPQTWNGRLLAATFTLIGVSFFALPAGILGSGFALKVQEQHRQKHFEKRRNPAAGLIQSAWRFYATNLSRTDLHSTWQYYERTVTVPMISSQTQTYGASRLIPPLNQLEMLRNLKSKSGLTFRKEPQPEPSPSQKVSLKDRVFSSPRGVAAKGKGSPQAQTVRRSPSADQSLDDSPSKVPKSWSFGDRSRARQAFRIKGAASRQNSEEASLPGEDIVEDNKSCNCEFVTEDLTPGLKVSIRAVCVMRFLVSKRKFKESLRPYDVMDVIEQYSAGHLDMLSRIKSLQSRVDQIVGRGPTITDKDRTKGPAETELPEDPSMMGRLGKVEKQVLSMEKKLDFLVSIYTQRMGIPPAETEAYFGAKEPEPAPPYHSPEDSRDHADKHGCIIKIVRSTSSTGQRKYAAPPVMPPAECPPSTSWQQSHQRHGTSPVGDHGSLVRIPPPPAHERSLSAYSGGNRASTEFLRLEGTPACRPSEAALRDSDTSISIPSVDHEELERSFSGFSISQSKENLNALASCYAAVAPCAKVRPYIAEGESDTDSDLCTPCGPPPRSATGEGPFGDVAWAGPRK
Assay: block of rat KCNQ2 potassium channel – cell-based, selectivity assay for KCNQ1 inhibitor project (AID 651746);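 as to inhibition: 0% = buffer control wells and 100% = XE-991 inhibitor control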
Conditions: KCNQ2 cells, FluxOR thallium flux fluorescence, at 10 µM; stronger effect = higher value
With CCn1c(C)c(C)c2cc(C(=O)N3CCN(c4cccc(C)c4C)CC3)ccc21 the inhibition was 66.3% (active).
With O=C(CNCCC1=CCCCC1)Nc1ccccc1N1CCCCCC1 the inhibition was 114% (active).
With S=C(NCCCc1ccccc1)Nc1ccc(Br)cc1 the outcome was “inactive”.
With Clc1cccc(-c2nc(NCC3CCCO3)c3ccccc3n2)c1 (centres undefined) the inhibition was 118% (active).
In the case of Cc1cccc(N2CCN(C(=O)c3cnn4c(C(F)F)cc(-c5ccccc5)nc34)CC2)c1C, the inhibition is reported as 115% (active).

Target: Potassium voltage-gated channel subfamily E member 1 (Homo sapiens) + Potassium voltage-gated channel subfamily KQT member 1 (Homo sapiens) (UniProt P15382+P51787)
Sequence (P51787 whole entry, looked up): as the sequence (P51787 whole entry, looked up) above
Assay: block of human IKs channel complex – CHO-K1 cells, thallium flux, FluxOR, selectivity assay for KCNQ1 inhibitor project (AID 652147;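 active = mean percent inhibition of duplicate wells above the buffer-only control mean plus 3 SD of those controls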;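 also: 0% = buffer only wells and 100% = XE-991 inhibitor control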)
Conditions: KCNQ1/KCNE1 cells, FluxOR thallium flux fluorescence, at 10 µM; stronger effect = higher value
Summary of the method: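 Probe or stimulus: depolarizing thallium/potassium stimulus, 5x stock with 12.5 mM Tl2SO4 and K2SO4. System: KCNQ1/KCNE1 potassium channel-expressing cells, plated overnight. Timing: dye 90 min and compound 20 min at room temperature. Signal: kinetic FluxOR thallium-sensitive fluorescence, 1 Hz sampling, 150 s post-stimulus.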
In the case of CCn1c(C)c(C)c2cc(C(=O)N3CCN(c4cccc(C)c4C)CC3)ccc21, the inhibition is reported as 180% (active).
For O=C(CNCCC1=CCCCC1)Nc1ccccc1N1CCCCCC1, the inhibition was 175% (active).
With S=C(NCCCc1ccccc1)Nc1ccc(Br)cc1 the inhibition was 76.5% (active).
In the case of Clc1cccc(-c2nc(NCC3CCCO3)c3ccccc3n2)c1 (centres undefined), the inhibition is reported as 154% (active).
